According to ChEMBL document CHEMBL5223179, “Phenyl Dihydrouracil: An Alternative Cereblon Binder for PROTAC Design” (ACS Med Chem Lett, 2023):
Active and inactive are the calls of the source. The calls are words filed in the database; no cut-off is given here.

Assays:
KOPTK1 [1] = assay: Cytotoxicity against human KOPT-K1 cells incubated for 24 hrs by Celltiter-Glo assay; format: functional; conditions: read-out: LC50 (the source's name)
Outline: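 KOPT-K1 human T-ALL cells exposed to compound for 24 h. Viability read by CellTiter-Glo luminescence. LC50 derived from concentration-response curves.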

[2] = Metabolic stability in mouse liver microsomes assessed as clearance measured upto 240 mins in presence of NADPH regenerating system by LC-MS/MS analysis; format: ADME, Microsome; conditions: 4 h
[3] = Permeability in human Caco-2 cells after 2 hrs by UPLC/MS analysis; format: ADME, cell-based; conditions: caco-2, 2 h
[4] = target: T1, Tyrosine-protein kinase Lck (Homo sapiens, UniProt P06239); assay: Induction of HiBiT-tagged LCK degradation in human KOPT-K1 cells after 4 hrs by microplate reader analysis; format: cell-based
Target sequence in this assay (P06239 whole entry): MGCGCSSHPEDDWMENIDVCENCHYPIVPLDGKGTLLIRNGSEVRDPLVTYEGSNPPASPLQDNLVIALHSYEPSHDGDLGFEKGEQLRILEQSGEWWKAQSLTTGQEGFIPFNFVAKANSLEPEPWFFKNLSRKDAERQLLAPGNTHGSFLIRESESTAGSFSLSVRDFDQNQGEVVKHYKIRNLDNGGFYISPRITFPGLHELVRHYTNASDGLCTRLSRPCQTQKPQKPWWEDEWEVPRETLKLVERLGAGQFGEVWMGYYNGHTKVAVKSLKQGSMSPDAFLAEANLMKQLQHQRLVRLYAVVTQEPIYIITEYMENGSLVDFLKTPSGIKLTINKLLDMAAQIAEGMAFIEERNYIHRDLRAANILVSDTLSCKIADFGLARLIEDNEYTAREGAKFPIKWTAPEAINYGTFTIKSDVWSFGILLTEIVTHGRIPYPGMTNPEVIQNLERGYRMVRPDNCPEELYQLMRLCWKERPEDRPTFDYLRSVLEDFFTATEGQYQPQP

[5] = Chemical stability of compound in human KOPT-K1 cell culture media assessed as half life incubated upto 48 hrs; format: physicochemical
Outline: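 Compound stability followed in KOPT-K1 cell culture medium over time; half-life derived from the remaining compound.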

[6] = target: Eukaryotic peptide chain release factor GTP-binding subunit ERF3A (Homo sapiens) (UniProt P15170); assay: Induction of HiBiT-tagged GSPT1 degradation in HEK293T cells upto 10 uM incubated for 4 hrs; format: cell-based
Outline: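 HiBiT-tagged GSPT1 in HEK293T cells was measured after compound exposure at concentrations up to 10 μM.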

KOPTK1 [7] = assay: Cytotoxicity against human KOPT-K1 cells incubated for 72 hrs by Celltiter-Glo assay; format: functional; conditions: for CC50: read-out: LC50 (the source's name)
Outline: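 Human T-ALL KOPT-K1 cells treated with compounds for 72 h. Viability measured by CellTiter-Glo. LC50 fitted from dose-response data, reported as the mean of three independent experiments ± SD.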

[8] = target: Protein cereblon/DNA damage-binding protein 1 (Homo sapiens, UniProt Q96SW2); assay: Displacement of Cy5-O-Len from 6His-tagged CRBN/DDB1 (unknown origin) incubated for 1 hr under dark condition by fluorescence polarization assay; format: protein assay
[9] = Metabolic stability in mouse liver microsomes assessed as half life measured upto 240 mins in presence of NADPH regenerating system by LC-MS/MS analysis; format: ADME, Microsome
[10] = target: Casein kinase I isoform alpha (Homo sapiens) (UniProt P48729); assay: Induction of CK1alpha degradation in human KOPT-K1 cells upto 100 nM incubated for 4 hrs by immunoblotting analysis; format: cell-based
Outline: (§1)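 KOPT-K1 cells were treated with compound at concentrations up to 100 nM. Endogenous GSPT1, IKZF1 and CK1α abundance was assessed by immunoblotting.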

[11] = target: Eukaryotic peptide chain release factor GTP-binding subunit ERF3A (Homo sapiens) (UniProt P15170); assay: Induction of GSPT1 degradation in human KOPT-K1 cells upto 100 nM incubated for 4 hrs by immunoblotting analysis; format: cell-based; outline: as §1
[12] = target: T1, Tyrosine-protein kinase Lck; assay: Induction of LCK degradation in human KOPT-K1 cells after 4 hrs by immunoblotting analysis; format: cell-based
Target sequence in this assay (P06239 whole entry): as above

[13] = target: T1, Tyrosine-protein kinase Lck; assay: Induction of LCK degradation in human KOPT-K1 cells assessed as maximum degradation after 4 hrs by immunoblotting analysis relative to control; format: cell-based
Outline: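 KOPT-K1 cells were treated with increasing concentrations of compound for 4 h. Endogenous LCK was assessed by immunoblot. Degradation was calculated from quantified band intensities, and DC50 from the average of three independent experiments.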
Target sequence in this assay (P06239 2-509 limits assumed): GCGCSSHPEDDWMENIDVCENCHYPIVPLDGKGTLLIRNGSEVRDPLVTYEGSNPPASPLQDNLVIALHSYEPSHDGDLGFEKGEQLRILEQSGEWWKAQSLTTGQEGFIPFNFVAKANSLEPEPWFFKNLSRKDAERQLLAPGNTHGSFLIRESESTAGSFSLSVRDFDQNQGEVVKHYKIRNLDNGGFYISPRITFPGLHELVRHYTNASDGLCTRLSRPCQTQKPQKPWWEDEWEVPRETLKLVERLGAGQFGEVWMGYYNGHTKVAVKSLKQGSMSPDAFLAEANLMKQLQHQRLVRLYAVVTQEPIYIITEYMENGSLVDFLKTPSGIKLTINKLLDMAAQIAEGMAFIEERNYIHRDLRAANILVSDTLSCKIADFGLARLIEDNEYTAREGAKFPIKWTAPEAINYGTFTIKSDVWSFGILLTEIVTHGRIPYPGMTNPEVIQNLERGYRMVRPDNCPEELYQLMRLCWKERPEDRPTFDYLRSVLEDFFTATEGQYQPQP

[14] = target: DNA-binding protein Ikaros (Homo sapiens) (UniProt Q13422); assay: Induction of IKZF1 degradation in human KOPT-K1 cells upto 100 nM incubated for 4 hrs by immunoblotting analysis; format: cell-based; outline: as §1
Sequence of DNA-binding protein Ikaros (Homo sapiens) (Q13422 whole entry): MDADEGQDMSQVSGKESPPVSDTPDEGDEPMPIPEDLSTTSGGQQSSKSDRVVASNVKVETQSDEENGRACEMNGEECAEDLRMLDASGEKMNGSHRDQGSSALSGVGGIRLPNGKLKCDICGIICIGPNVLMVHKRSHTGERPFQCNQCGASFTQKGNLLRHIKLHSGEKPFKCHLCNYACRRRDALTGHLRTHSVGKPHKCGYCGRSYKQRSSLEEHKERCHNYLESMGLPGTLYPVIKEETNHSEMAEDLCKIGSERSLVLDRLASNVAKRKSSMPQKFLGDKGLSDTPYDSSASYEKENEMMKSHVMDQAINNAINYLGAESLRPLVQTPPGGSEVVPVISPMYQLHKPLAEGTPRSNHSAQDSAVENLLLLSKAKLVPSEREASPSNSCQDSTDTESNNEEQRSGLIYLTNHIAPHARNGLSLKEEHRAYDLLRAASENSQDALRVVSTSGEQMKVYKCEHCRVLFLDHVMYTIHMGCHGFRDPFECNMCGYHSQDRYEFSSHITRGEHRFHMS

Sequence of Eukaryotic peptide chain release factor GTP-binding subunit ERF3A (Homo sapiens) (P15170 whole entry): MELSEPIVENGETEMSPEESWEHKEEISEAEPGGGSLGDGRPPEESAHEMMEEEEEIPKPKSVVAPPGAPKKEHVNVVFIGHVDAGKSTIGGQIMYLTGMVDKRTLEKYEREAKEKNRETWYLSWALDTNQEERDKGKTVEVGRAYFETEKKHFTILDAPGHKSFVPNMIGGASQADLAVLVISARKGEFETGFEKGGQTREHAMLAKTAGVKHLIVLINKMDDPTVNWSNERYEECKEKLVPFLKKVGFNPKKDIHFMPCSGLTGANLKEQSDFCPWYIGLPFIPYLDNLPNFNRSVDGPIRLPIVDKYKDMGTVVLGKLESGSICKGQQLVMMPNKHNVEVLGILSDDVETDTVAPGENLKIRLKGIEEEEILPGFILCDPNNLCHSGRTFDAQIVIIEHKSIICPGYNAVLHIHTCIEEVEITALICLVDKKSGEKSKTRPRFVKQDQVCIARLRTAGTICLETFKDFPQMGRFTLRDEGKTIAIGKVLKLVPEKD
Sequence of Casein kinase I isoform alpha (Homo sapiens) (P48729 2-337 limits assumed): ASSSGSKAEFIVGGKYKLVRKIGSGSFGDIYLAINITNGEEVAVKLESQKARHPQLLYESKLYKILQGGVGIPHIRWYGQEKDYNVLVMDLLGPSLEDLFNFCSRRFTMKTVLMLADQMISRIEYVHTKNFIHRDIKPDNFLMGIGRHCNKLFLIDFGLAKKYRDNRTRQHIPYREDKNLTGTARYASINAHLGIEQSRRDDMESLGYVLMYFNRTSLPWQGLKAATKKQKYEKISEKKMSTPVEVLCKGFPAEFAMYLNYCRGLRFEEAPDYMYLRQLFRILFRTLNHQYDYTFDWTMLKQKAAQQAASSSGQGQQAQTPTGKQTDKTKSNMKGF
Sequence of Protein cereblon/DNA damage-binding protein 1 (Q96SW2 whole entry): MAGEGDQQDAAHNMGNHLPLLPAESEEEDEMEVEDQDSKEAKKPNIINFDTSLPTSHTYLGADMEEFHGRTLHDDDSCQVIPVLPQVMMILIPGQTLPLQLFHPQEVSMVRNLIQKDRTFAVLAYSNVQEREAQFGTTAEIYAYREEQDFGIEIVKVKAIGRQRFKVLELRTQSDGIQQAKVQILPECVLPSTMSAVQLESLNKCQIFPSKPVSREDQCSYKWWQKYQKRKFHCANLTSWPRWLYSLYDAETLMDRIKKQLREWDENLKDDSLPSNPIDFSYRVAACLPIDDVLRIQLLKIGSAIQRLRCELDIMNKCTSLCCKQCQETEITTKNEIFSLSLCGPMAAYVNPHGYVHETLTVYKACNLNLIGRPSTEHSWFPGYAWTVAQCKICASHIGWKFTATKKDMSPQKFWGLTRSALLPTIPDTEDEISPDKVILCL
Sequence of Protein cereblon/DNA damage-binding protein 1 (Q16531 whole entry, further chain): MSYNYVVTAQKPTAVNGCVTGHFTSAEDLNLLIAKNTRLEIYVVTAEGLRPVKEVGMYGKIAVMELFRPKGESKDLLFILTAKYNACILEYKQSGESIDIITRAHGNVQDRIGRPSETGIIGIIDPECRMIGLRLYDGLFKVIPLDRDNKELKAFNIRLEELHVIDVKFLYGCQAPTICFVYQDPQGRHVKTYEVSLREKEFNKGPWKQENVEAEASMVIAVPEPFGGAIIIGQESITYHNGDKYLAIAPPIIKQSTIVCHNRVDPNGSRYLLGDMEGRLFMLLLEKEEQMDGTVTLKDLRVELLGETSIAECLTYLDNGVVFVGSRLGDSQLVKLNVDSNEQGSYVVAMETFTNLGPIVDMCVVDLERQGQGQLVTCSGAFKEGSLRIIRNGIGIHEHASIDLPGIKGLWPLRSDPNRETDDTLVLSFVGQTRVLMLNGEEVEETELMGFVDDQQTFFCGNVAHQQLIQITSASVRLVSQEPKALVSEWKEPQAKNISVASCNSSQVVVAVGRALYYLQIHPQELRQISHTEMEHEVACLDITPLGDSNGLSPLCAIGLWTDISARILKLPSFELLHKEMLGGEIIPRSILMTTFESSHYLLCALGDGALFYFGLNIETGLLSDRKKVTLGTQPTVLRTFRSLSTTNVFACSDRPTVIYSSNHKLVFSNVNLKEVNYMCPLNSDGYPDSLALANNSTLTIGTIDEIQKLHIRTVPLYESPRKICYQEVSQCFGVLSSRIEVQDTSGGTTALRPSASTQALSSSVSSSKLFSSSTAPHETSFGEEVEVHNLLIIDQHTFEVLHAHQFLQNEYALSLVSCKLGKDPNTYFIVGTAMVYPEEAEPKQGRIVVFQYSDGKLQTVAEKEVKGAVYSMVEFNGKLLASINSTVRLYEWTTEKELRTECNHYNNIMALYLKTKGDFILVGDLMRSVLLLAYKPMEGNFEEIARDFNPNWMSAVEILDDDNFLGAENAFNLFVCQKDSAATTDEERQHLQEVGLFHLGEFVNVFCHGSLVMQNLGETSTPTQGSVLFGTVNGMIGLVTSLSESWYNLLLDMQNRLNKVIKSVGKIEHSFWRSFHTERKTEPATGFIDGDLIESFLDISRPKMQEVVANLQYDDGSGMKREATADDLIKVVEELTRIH

Row | Compound | CC50 (KOPTK1 [1]) | Stability [2] | permeability [3] | DC50 [4] | T1/2 [5] | also measured
1 | Cc1nc(Nc2ncc(C(=O)Nc3c(C)cccc3Cl)s2)cc(N2CCN(CCCC(=O)N3CCN(c4ccc(C5CCC(=O)NC5=O)cc4)CC3)CC2)n1 (stereo not drawn) | 0.005 nM | Unstable | Impermeable | 8 nM | – | –
2 | Cc1nc(Nc2ncc(C(=O)Nc3c(C)cccc3Cl)s2)cc(N2CCN(CCCNC(=O)COc3cccc4c3C(=O)N(C3CCC(=O)NC3=O)C4=O)CC2)n1 (stereo not drawn) | 8 nM | Unstable | Impermeable | 13 nM | 13 h | Activity [6]: inactive; CC50 (KOPTK1 [7]): 10 nM; IC50 [8]: 1030 nM
3 | Cc1nc(Nc2ncc(C(=O)Nc3c(C)cccc3Cl)s2)cc(N2CCN(CCO)CC2)n1.O [DASATINIB] | – | – | – | – | – | half-life [9]: 49.2 min
4 | Cc1nc(Nc2ncc(C(=O)Nc3c(C)cccc3Cl)s2)cc(N2CCN(CCCNC(=O)COc3ccc(N4CCC(=O)NC4=O)cc3)CC2)n1 | 28 nM | Unstable | Impermeable | 15 nM | > 48 h | Activity [10]: inactive; CC50 (KOPTK1 [7]): 0.005 nM; Activity [11]: inactive; DC50 [12]: 8 nM; Emax [13]: 66%; Activity [14]: inactive
5 | Cc1nc(Nc2ncc(C(=O)Nc3c(C)cccc3Cl)s2)cc(N2CCN(CCCNC(=O)COc3ccc(C4CCC(=O)NC4=O)cc3)CC2)n1 (stereo not drawn) | 0.24 nM | Unstable | Impermeable | 6 nM | > 48 h | –
6 | Cc1nc(Nc2ncc(C(=O)Nc3c(C)cccc3Cl)s2)cc(N2CCN(CCCC(=O)N3CCN(c4ccc(N5CCC(=O)NC5=O)cc4)CC3)CC2)n1 | 37 nM | Unstable | Impermeable | – | – | Activity [10]: inactive; Activity [11]: inactive; Emax [13]: 98.4%; Activity [14]: inactive
7 | O=C(O)COc1ccc(N2CCC(=O)NC2=O)cc1 | – | – | – | – | – | Activity (KOPTK1 [7]): inactive
8 | O=C1CCN(c2ccc(N3CCNCC3)cc2)C(=O)N1 | – | – | – | – | – | Activity (KOPTK1 [7]): inactive
